Values after ≈ are worked out from the molar mass of the structure shown. *1 amine or outer side, *2 acyl side, *3 side chain or, on linkers, in order; H or OH if unused. Where a SMILES comes first, the peptide text is derived from it. Bridges are numbered along the chain shown (N, C = ends). [ ]: non-standard residue; d: D form. The star is where a group is joined. hTyr(3S-OH,4S-OH,3'-OSO3H) = N[C@H](C(=O)O)[C@H](O)[C@@H](O)c1ccc(O)c(OS(=O)(=O)O)c1; pTerphenylCO(4''-OnC5H11) = CCCCCOc1ccc(-c2ccc(-c3ccc(C(=O)*)cc3)cc2)cc1; Orn(4R-OH,5R-OH) = O=C([C@H](C[C@@H](O)[C@@H](O)N[*:3])N[*:1])[*:2]; hTyr(3S-OH,4S-OH) = N[C@H](C(=O)O)[C@H](O)[C@@H](O)c1ccc(O)cc1; Pro(3S-OH,4S-Me) = C[C@H]1CN[C@H](C(=O)O)[C@H]1O; X1 = CCCCCOc1ccc(-c2cc(-c3ccc(C(=O)*)cc3)no2)cc1; Gln(3R-OH) = NC(=O)C[C@@H](O)[C@H](N)C(=O)O; Hyp = O=C(O)[C@@H]1C[C@@H](O)CN1
Legend:
Nakaseomyces glabratus [1] = assay: Antifungal activity against Candida glabrata 35315 after 24 hrs; format: functional; conditions: Nakaseomyces glabratus, 35315, 24 h
Procedure, shortened: (§1)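 MICs by CLSI M27-A3 broth dilution in RPMI 1640, inoculum 0.5 × 10³ to 2.5 × 10³ cells/ml, 35°C. Read visually at 24 h as the lowest concentration giving ≥50% growth reduction versus control. Run on three occasions in duplicate and reported as the mean. C. krusei ATCC 6258 and C. parapsilosis ATCC 22019 served as QC strains.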

Candida parapsilosis [2] = assay: Antifungal activity against Candida parapsilosis 20553.009 after 24 hrs; format: functional; conditions: Lodderomyces parapsilosis, 20553.009, 24 h; procedure, shortened: as §1
Nakaseomyces glabratus [3] = assay: Antifungal activity against Candida glabrata 33609 after 24 hrs; format: functional; conditions: Nakaseomyces glabratus, 33609, 24 h
Procedure, shortened: (§2)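 Broth microdilution per CLSI M27-A3 in RPMI 1640; inoculum 0.5 × 10³ to 2.5 × 10³ cells/ml, 35°C. […] Three separate occasions in duplicate, mean reported; C. krusei ATCC 6258 and C. parapsilosis ATCC 22019 as daily QC.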

[4] = AUC (0 to 24 hrs) in Candida albicans infected neutropenic ICR Swiss mouse at 80 mg/kg, ip; format: ADME, organism-based; design: time < 24 hr, dose 80 mg/kg, route intraperitoneal; conditions: plasma
Procedure, shortened: (§3)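 Neutropenic female ICR Swiss mice (cyclophosphamide sc at 150 mg/kg on day −4, 100 mg/kg on day −1 and day +2) infected iv via tail vein with Candida; single ip doses of 5, 20 or 80 mg/kg. Serum drawn from 3 mice per time point at eight time points and assayed by microbiologic assay (C. albicans K1) or […]. Noncompartmental analysis; AUC by trapezoidal rule.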

Candida parapsilosis [5] = assay: Antifungal activity against Candida parapsilosis 20557.012 after 24 hrs; format: functional; conditions: Lodderomyces parapsilosis, 20557.012, 24 h; procedure, shortened: as §1
Candida parapsilosis [6] = assay: Antifungal activity against Candida parapsilosis 20435.057 after 24 hrs; format: functional; conditions: Lodderomyces parapsilosis, 20435.057, 24 h; procedure, shortened: as §1
[7] = Ratio of fAUC (0 to 24 hrs) in Candida albicans infected neutropenic ICR Swiss mouse to MIC for Candida albicans at static dose after 24 hrs; format: functional
Candida albicans [8] = assay: Antifungal activity against Candida albicans infected in ICR Swiss mouse; format: functional; conditions: for ED50: Candida albicans
Procedure, shortened: (§4)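 Female ICR Swiss mice, neutropenic via cyclophosphamide s.c. (150 mg/kg day −4, 100 mg/kg day −1 and day +2), infected by tail-vein injection of clinical isolates 2 h before therapy. Intraperitoneal dosing every 24 h for 4 days, 4–6 dose levels from 0.078 to 160 mg/kg, 3 mice per regimen. Kidney CFU counted at 96 h. Sigmoid dose-effect fit gives static dose and 1 log kill dose relative to burden at start of therapy.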

Candida parapsilosis [9] = assay: Fungistatic activity against Candida parapsilosis infected in neutropenic ICR Swiss mouse after 24 hrs; format: functional; procedure, shortened: as §4
Candida albicans [10] = assay: Antifungal activity against Candida albicans 98-234 after 24 hrs; format: functional; conditions: 98-234, 24 h; procedure, shortened: as §1
Candida albicans [11] = assay: Antifungal activity against Candida albicans 98-210 after 24 hrs; format: functional; conditions: 98-210, 24 h; procedure, shortened: as §2
Mus musculus [12] = assay: Cmax in Candida albicans infected neutropenic ICR Swiss mouse at 20 mg/kg, ip; format: ADME, organism-based; design: dose 20 mg/kg, route intraperitoneal; conditions: in vivo; procedure, shortened: as §3
Mus musculus [13] = assay: Cmax in Candida albicans infected neutropenic ICR Swiss mouse at 5 mg/kg, ip; format: ADME, organism-based; design: dose 5 mg/kg, route intraperitoneal; conditions: in vivo; procedure, shortened: as §3
Candida parapsilosis [14] = assay: Antifungal activity against Candida parapsilosis 20519.069 after 24 hrs; format: functional; conditions: Lodderomyces parapsilosis, 20519.069, 24 h; procedure, shortened: as §1
Candida parapsilosis [15] = assay: Antifungal activity against Candida parapsilosis infected in ICR Swiss mouse assessed log reduction in bacterial count […]; format: functional; procedure, shortened: as §4
Candida parapsilosis [16] = assay: Antifungal activity against Candida parapsilosis 20477.078 after 24 hrs; format: functional; conditions: Lodderomyces parapsilosis, 20477.078, 24 h; procedure, shortened: as §1
Candida albicans [17] = assay: Antifungal activity against Candida albicans 98-17 after 24 hrs; format: functional; conditions: 98-17, 24 h; procedure, shortened: as §1
[18] = AUC (0 to 24 hrs) in Candida albicans infected neutropenic ICR Swiss mouse at 20 mg/kg, ip; format: ADME, organism-based; design: time < 24 hr, dose 20 mg/kg, route intraperitoneal; conditions: plasma; procedure, shortened: as §3
[19] = Ratio of AUC (0 to 24 hrs) in Candida parapsilosis infected neutropenic ICR Swiss mouse to MIC for Candida parapsilosis at 1 log kill dose after 24 hrs; format: functional
Procedure, shortened: (§5)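 Neutropenic mice were infected iv and treated 2 h later. Four to six ip dose levels (0.078–160 mg/kg) were given every 24 h for 4 days, 3 mice per regimen. Kidney CFU were counted at 96 h. A sigmoid dose-effect model gave the static and 1-log-kill doses relative to burden at therapy start.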

[20] = Ratio of AUC (0 to 24 hrs) in Candida albicans infected neutropenic ICR Swiss mouse to MIC for Candida albicans at 1 log kill dose after 24 hrs; format: functional; procedure, shortened: as §5
Mus musculus [21] = assay: Cmax in Candida albicans infected neutropenic ICR Swiss mouse at 80 mg/kg, ip; format: ADME, organism-based; design: dose 80 mg/kg, route intraperitoneal; conditions: in vivo; procedure, shortened: as §3

Structure (SMILES) | MIC (Nakaseomyces glabratus [1]) [mg/L] | MIC (Candida parapsilosis [2]) [mg/L] | MIC (Nakaseomyces glabratus [3]) [mg/L] | AUC(0-t) at 24 h [4] [µg·h/mL] | MIC (Candida parapsilosis [5]) [mg/L] | MIC (Candida parapsilosis [6]) [mg/L] | Ratio [7] | Emax (Candida albicans [8]) [log10 CFU/kidneys] | ED50 (Candida albicans [8]) [mg/kg] | Activity (Candida parapsilosis [9]) [mg/kg] | MIC (Candida albicans [11]) [mg/L] | MIC (Candida parapsilosis [14]) [mg/L] | Activity (Candida parapsilosis [15]) [mg/kg] | MIC (Candida parapsilosis [16]) [mg/L] | MIC (Candida albicans [17]) [mg/L] | AUC(0-t) at 24 h [18] [µg·h/mL] | Ratio [19] | Ratio [20] | further results
CCCCCOc1ccc(-c2ccc(-c3ccc(C(=O)N[C@H]4C[C@@H](O)[C@@H](O)NC(=O)[C@@H]5[C@@H](O)[C@@H](C)CN5C(=O)[C@H]([C@@H](C)O)NC(=O)[C@H]([C@H](O)[C@@H](O)c5ccc(O)cc5)NC(=O)[C@@H]5C[C@@H](O)CN5C(=O)[C@H]([C@@H](C)O)NC4=O)cc3)cc2)cc1 [ANIDULAFUNGIN] ({pTerphenylCO(4''-OnC5H11)}-[Orn(4R-OH,5R-OH)]T[Hyp][hTyr(3S-OH,4S-OH)]T[Pro(3S-OH,4S-Me)]; lactam 1-C) | 0.25 (≈ 0.219 µM) | 2 (≈ 1.75 µM) | 0.03 (≈ 0.0263 µM) | 1980 | 0.5 (≈ 0.438 µM) | 1 (≈ 0.877 µM) | 27.8 | 6.9 | 26.1 | 51 | 0.015 (≈ 0.0132 µM) | 4 (≈ 3.51 µM) | 47 | 2 (≈ 1.75 µM) | 0.03 (≈ 0.0263 µM) | 382 | 2244 | 9125 | MIC (Candida albicans [10]): 0.015 mg/L (≈ 0.0132 µM); Cmax (Mus musculus [12]): 24 µg/mL; Cmax (Mus musculus [13]): 4.3 µg/mL; Cmax (Mus musculus [21]): 60 µg/mL
CCCCCOc1ccc(-c2cc(-c3ccc(C(=O)N[C@H]4C[C@@H](O)[C@@H](O)NC(=O)[C@@H]5[C@@H](O)[C@@H](C)CN5C(=O)[C@H]([C@H](O)CC(N)=O)NC(=O)[C@H]([C@H](O)[C@@H](O)c5ccc(O)c(OS(=O)(=O)O)c5)NC(=O)[C@@H]5C[C@@H](O)CN5C(=O)[C@H]([C@@H](C)O)NC4=O)cc3)no2)cc1 [MICAFUNGIN] (X1-[Orn(4R-OH,5R-OH)]T[Hyp][hTyr(3S-OH,4S-OH,3'-OSO3H)][Gln(3R-OH)][Pro(3S-OH,4S-Me)]; lactam 1-C) | 0.06 (≈ 0.0472 µM) | 1 (≈ 0.787 µM) | 0.016 (≈ 0.0126 µM) | 1400 | 0.25 (≈ 0.197 µM) | 0.5 (≈ 0.394 µM) | 12.7 | 7.2 | 18.9 | 32.3 | 0.016 (≈ 0.0126 µM) | 1 (≈ 0.787 µM) | 55.8 | 0.5 (≈ 0.394 µM) | 0.03 (≈ 0.0236 µM) | 520 | 3090 | 10088 | 
